In ChEMBL document CHEMBL1153848, “Design and synthesis of azolopyrimidoquinolines, pyrimidoquinazolines as anti-oxidant, anti-inflammatory and analgesic activities” (2009) one finds Activity and inhibition data, which are given here for eleven compounds.

Test [1] can be described thus: Antioxidant activity in Sprague-Dawley rat erythrocytes assessed as peroxyl radical-induced hemolysis after 1 hr. The format is functional, Erythrocyte.
The nature of test [2]: Antioxidant activity assessed as ABTS radical scavenging activity at 2 mM. The format is functional. In short, it runs like this:
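ABTS radical scavenging, read as the fall in colour absorbance after MeOH/phosphate buffer (1:1) is added. % inhibition = (A_control − A_test)/A_control × 100. The negative control uses MeOH/phosphate buffer (1:1) in place of compound, the blank omits ABTS, and ascorbic acid is the positive control.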

Test [3] is described as follows: Protection against bleomycin-induced damage in calf thymus type 1 DNA assessed as absorbance at 532 nm after 1 hr. Also noted: concentration or dose not given beside the values. In short, it runs like this: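 Reaction mixture: calf thymus DNA 0.5 mg/mL, bleomycin sulfate 0.05 mg/mL, MgCl2 5 mM, […], sample at various concentrations; 37 °C for 1 h. Stopped with EDTA (0.1 M), then TBA (1% w/v) plus HCl (25% v/v), heated 80 °C 10 min. After centrifugation, DNA damage read as absorbance increase at 532 nm. L-ascorbic acid as positive control.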

The subject of another test is Brain. In words: Antioxidant activity in Sprague-Dawley rat brain assessed as inhibition of lipid peroxidation. Format: functional, tissue-based.
A further test relates to Kidney. The test is described as follows: Antioxidant activity in Sprague-Dawley rat kidney assessed as inhibition of lipid peroxidation. Format: functional, tissue-based.
Test [4] concerns Rattus norvegicus. The test is described as follows: Antiinflammatory activity in Sprague-Dawley rat assessed as protection against carrageenan-induced hind paw edema at 20 mg/kg, po administered 1 hr before carrageenan challenge measured after 1 hr. The format is functional. The essentials:
(§1)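 Adult female albino rats (150–180 g), fasted 18 h, six per group. Aqueous suspension in distilled water given orally at 20 mg/kg 1 h before subplantar injection of 0.1 mL 1% w/v carrageenan into the left hind paw. Vehicle controls got 0.5 mL water; diclofenac sodium 20 mg/kg po was the reference. Paw volume was measured by mercury plethysmometer before injection and hourly for 4 h. Inhibition = (Ec−Et)/Ec, with edema = (Vt−V0)/V0.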
(In general: Carrageenan injected into the paw causes an acute inflammation.)

In test [5] the test system is Rattus norvegicus. The test is described as follows: Antiinflammatory activity in Sprague-Dawley rat assessed as protection against carrageenan-induced hind paw edema at 20 mg/kg, po administered 1 hr before carrageenan challenge measured after 2 hrs. Format: functional. In short, it runs like this:
as §1

Test [6] has as its system Rattus norvegicus. The test is described as follows: Antiinflammatory activity in Sprague-Dawley rat assessed as protection against carrageenan-induced hind paw edema at 20 mg/kg, po administered 1 hr before carrageenan challenge measured after 3 hrs. The format is functional. In short, it runs like this:
as §1

The subject of test [7] is Mus musculus. The test is described as follows: Central analgesic activity in Swiss albino mouse assessed as thermal stimuli reaction time at 20 mg/kg, po after 30 mins by hot plate method. The format is functional. In short, it runs like this: (§2)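 Swiss mice of both sexes (25–30 g), six per group, on a hot plate held at 53 ± 0.5 °C. Latency was timed to hind-paw licking or jumping, with a 60 s cut-off. It was measured before dosing, then at 15, 30, 60 and 90 min after an oral aqueous suspension at 20 mg/kg. Controls were untreated; oral diclofenac sodium 20 mg/kg was the reference.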
A general note: Thermal pain tests record how soon the animal reacts.

The subject of test [8] is Mus musculus. In words: Central analgesic activity in Swiss albino mouse assessed as thermal stimuli reaction time at 20 mg/kg, po after 60 mins by hot plate method. Format: functional. The essentials: as §2
The test system of test [9] is Mus musculus. The test is described as follows: Central analgesic activity in Swiss albino mouse assessed as thermal stimuli reaction time at 20 mg/kg, po after 90 mins by hot plate method. The format is functional. The essentials: as §2
Test [10] deals with Mus musculus. In words: Peripheral analgesic activity in Swiss albino mouse assessed as protection against acetic acid-induced writhing response at 20 mg/kg, po administered 30 mins before acetic acid challenge measured after 30 mins relative to control. The format is functional.
The test system of test [11] is Mus musculus. The test is described as follows: Peripheral analgesic activity in Swiss albino mouse assessed as protection against acetic acid-induced writhing response at 20 mg/kg, po administered 30 mins before acetic acid challenge measured after 1 hr relative to control. Format: functional.
For test [12], the system named is Mus musculus. The test is described as follows: Peripheral analgesic activity in Swiss albino mouse assessed as protection against acetic acid-induced writhing response at 20 mg/kg, po administered 30 mins before acetic acid challenge measured after 2 hrs relative to control. The format is functional. For orientation: An intraperitoneal irritant provokes the stretching counted in writhing tests.

Test [13] deals with Mus musculus. The test is described as follows: Peripheral analgesic activity in Swiss albino mouse assessed as protection against acetic acid-induced writhing response at 20 mg/kg, po administered 30 mins before acetic acid challenge measured after 3 hrs relative to control. Format: functional.

The source made the active and inactive calls.

For orientation: inhibition means how much of the control response was suppressed. For the compound `CCn1c(SC)nc2nc3c(c(-c4ccc(Cl)cc4)c2c1=O)CCC/C3=C/c1ccc(Cl)cc1`, the figures for the Activity in test [1] and in test [3] were 3.93% and 0.021, respectively. Besides, the inhibition in [2] was 37%. Also, the result in the test on Brain and with Kidney was Active.

For `C/C(=N/NC(N)=S)c1sc2nc3nc4c(c(-c5ccc(Cl)cc5)c3c(=O)n2c1C)CCC/C4=C/c1ccc(Cl)cc1`, the Activity was determined as 6.21% in test [1] and 0.065 in test [3]. Moreover, the inhibition in test [2] was 63%. In addition, the result in the test on Brain and in the test on Kidney was Active.

For `CC(=O)c1sc2nc3nc4c(c(-c5ccc(Cl)cc5)c3c(=O)n2c1C)CCC/C4=C/c1ccc(Cl)cc1`, the Activity was found to be 6.06% in test [1]; 46.7% with Rattus norvegicus [4]; 44.2% with Rattus norvegicus [5]; 39.2% in the test on Rattus norvegicus [6]; 7.54 min with Mus musculus [7]; 8.61 min in the test with Mus musculus [8]. For the same compound, the Activity in the test on Mus musculus [9] was found to be 12 min; with Mus musculus [10], 43.5%; with Mus musculus [11] it was 49%; with Mus musculus [12], 53.1%; in the test with Mus musculus [13], 38.4%. Also, in test [2], the inhibition came to 40.7%. Also, the result in the test with Brain and with Kidney was Active.

Turning to `CC(=O)C(Sc1nc2nc3c(c(-c4ccc(Cl)cc4)c2c(=O)[nH]1)CCC/C3=C/c1ccc(Cl)cc1)C(C)=O`, the Activity is reported as 7.87% in test [1]; 46.3% in the test on Rattus norvegicus [4]; 48.6% with Rattus norvegicus [5]; 38.6% in the test with Rattus norvegicus [6]; 8.68 min in the test on Mus musculus [7]; 9.8 min in the test on Mus musculus [8]. The Activity with Mus musculus [9] came to 10.4 min; in the test with Mus musculus [10], 46%; in the test with Mus musculus [11] it was 54%; with Mus musculus [12], 56.6%; in the test with Mus musculus [13], 37.3%. Also, the inhibition in test [2] was determined as 42.6%. The outcome in the test on Brain and with Kidney was Active.

For the compound `Cc1c(C(=O)/C=C/c2ccccc2)sc2nc3nc4c(c(-c5ccc(Cl)cc5)c3c(=O)n12)CCC/C4=C/c1ccc(Cl)cc1`, the results for the Activity in [1] and in test [3] were 4.54% and 0.035, respectively. The inhibition in test [2] is 38.9%. In addition, the outcome in the test with Brain and in the test on Kidney was Active.

Turning to `COc1ccc(/C=C2\CCCC3=C2Nc2[nH]c(=S)[nH]c(=O)c2C3c2ccc(OC)cc2)cc1` (stereo not given), the Activity in test [1] is 8.18%; in the test on Rattus norvegicus [4], 59.5%; in the test on Rattus norvegicus [5], 62.4%; in the test on Rattus norvegicus [6] it was 46.5%; with Mus musculus [7], 9.84 min; in the test on Mus musculus [8], 11.62 min. The Activity is reported as 11.88 min with Mus musculus [9]; 69% in the test on Mus musculus [10]; 74% in the test on Mus musculus [11]; 75.4% in the test on Mus musculus [12]; 58.2% in the test on Mus musculus [13]. In addition, the inhibition in test [2] worked out at 66.7%. Further, the outcome in the test on Brain and in the test with Kidney was Active.

For `CSc1nc2nc3c(c(-c4ccc(Cl)cc4)c2c(=O)[nH]1)CCC/C3=C/c1ccc(Cl)cc1`, the Activity was 4.24% in [1]; 50.1% in the test with Rattus norvegicus [4]; 56.2% with Rattus norvegicus [5]; 32.4% in the test on Rattus norvegicus [6]; 8.42 min in the test on Mus musculus [7]; 10.41 min with Mus musculus [8]. Besides, the Activity in the test on Mus musculus [9] is listed as 10.67 min; with Mus musculus [10], 50.4%; in the test with Mus musculus [11] it was 52%; in the test with Mus musculus [12], 55.5%; in the test on Mus musculus [13] it was 37.6%. In addition, in test [2], the inhibition came out at 33.3%. Besides, the result with Brain and with Kidney was Active.

Take `O=c1[nH]c(=S)[nH]c2c1C(c1ccc(Cl)cc1)C1=C(N2)/C(=C/c2ccc(Cl)cc2)CCC1` (stereo not given): the Activity stood at 12.72% in [1]; 56.3% in the test on Rattus norvegicus [4]; 62% in the test on Rattus norvegicus [5]; 40.2% in the test with Rattus norvegicus [6]; 9.42 min with Mus musculus [7]; 10.41 min in the test on Mus musculus [8]. Besides, the Activity with Mus musculus [9] came out at 11.67 min; in the test on Mus musculus [10] it was 60.4%; in the test on Mus musculus [11] it was 69%; in the test on Mus musculus [12], 74.3%; in the test with Mus musculus [13], 47.3%. Moreover, the inhibition in test [2] was found to be 59.3%. Also, the result in the test with Brain and with Kidney was Active.

Regarding `O=c1/c(=C/c2ccccc2)sc2nc3nc4c(c(-c5ccc(Cl)cc5)c3c(=O)n12)CCC/C4=C/c1ccc(Cl)cc1`, the Activity in [1] amounted to 5.75%; with Rattus norvegicus [4], 59.8%; in the test with Rattus norvegicus [5], 59.3%; in the test with Rattus norvegicus [6] it was 42.3%; with Mus musculus [7] it was 9.16 min; in the test on Mus musculus [8] it was 10.78 min. The Activity with Mus musculus [9] was 11.08 min; with Mus musculus [10], 73.2%; in the test with Mus musculus [11], 76%; in the test on Mus musculus [12] it was 77.2%; in the test with Mus musculus [13], 60.3%. Besides, in test [2], the inhibition came out at 40.7%. Also, the outcome in the test with Brain and in the test with Kidney was Active.

For the compound `O=C1O[C@H]([C@@H](O)CO)C(O)=C1O`, in [3], the Activity is 0.02.

For `O=c1[nH]c(=S)[nH]c2c1C(c1ccccc1)C1=C(N2)/C(=C/c2ccccc2)CCC1` (stereo not given), the Activity in test [1] was found to be 35.75%; in [3], 0.025; in the test on Rattus norvegicus [4], 49%; in the test on Rattus norvegicus [5], 53.2%; in the test with Rattus norvegicus [6], 41%; in the test with Mus musculus [7], 9.42 min. The Activity in the test with Mus musculus [8] amounted to 10.41 min; in the test with Mus musculus [9], 11.67 min; in the test on Mus musculus [10], 61.2%; in the test on Mus musculus [11], 65.1%; with Mus musculus [12], 69.2%; in the test with Mus musculus [13] it was 50.1%. For the same compound, the inhibition in test [2] was 81.5%. Besides, the outcome in the test on Brain and in the test on Kidney was Active.
